Laboratory results: ChEMBL document CHEMBL3244397, “New dopaminergic and potential anti-parkinson compounds, N,N-disubstituted beta-(3,4-dihydroxyphenyl)ethylamines” (J Med Chem, 1978)

Columns and labels:
Mus musculus [1] = assay: Antiparkinsonian activity in caudectomized mouse assessed as duration of curvature at 0.348 umol/g, ip; assay type: functional
In short: (§1)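 Hydrochlorides in 0.9% saline (0.4-0.6 mL) were given ip in random groups of six, with 5-6-day intervals between retests. A blinded observer recorded onset and duration of asymmetric posture; mean and SE per six mice.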

Rattus norvegicus [2] = assay: Antiparkinsonian activity in Nigra-lesioned rat assessed as number of turns at 0.348 umol/g, ip; assay type: functional
In short: (§2)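 Male Sprague-Dawley rats given 6-hydroxydopamine stereotaxically into the right substantia nigra. Used ≥4 weeks later if they turned away from the lesion after la (1.0 µg/g). The same six rats were dosed ip at 5-day intervals as hydrochloride in 0.9% saline; a saline-injected rat served as control. Turns were counted in automatic rotometers; mean and SE of total turns and duration.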

Mus musculus [3] = assay: Antiparkinsonian activity in caudectomized mouse assessed as onset of curvature at 0.087 umol/g, ip; assay type: functional; in short: as §1
Mus musculus [4] = assay: Antiparkinsonian activity in caudectomized mouse assessed as duration of curvature at 0.087 umol/g, ip; assay type: functional; in short: as §1
Rattus norvegicus [5] = assay: Antiparkinsonian activity in Nigra-lesioned rat assessed as number of turns per 98 mins at 0.087 umol/g, ip; assay type: functional
In short: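 Male Sprague-Dawley rats given 6-hydroxydopamine stereotaxically into the right substantia nigra. Used ≥4 weeks post-lesion if they rotated away from the lesion after reference agonist (1.0 µg/g ip). Compounds given ip as hydrochloride salts in 0.9% saline, […], to the same six rats at 5-day intervals. Turns counted in automatic rotometers. Mean ± SE of total turns and duration.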

Mus musculus [6] = assay: Antiparkinsonian activity in caudectomized mouse assessed as onset of curvature at 0.174 umol/g, ip; assay type: functional; in short: as §1
Mus musculus [7] = assay: Antiparkinsonian activity in caudectomized mouse assessed as duration of curvature at 0.174 umol/g, ip; assay type: functional; in short: as §1
Mus musculus [8] = assay: Antiparkinsonian activity in caudectomized mouse assessed as onset of curvature at 0.348 umol/g, ip; assay type: functional; in short: as §1
Mus musculus [9] = assay: Antiparkinsonian activity in caudectomized mouse assessed as duration of curvature at 0.435 umol/g, ip; assay type: functional; in short: as §1
Rattus norvegicus [10] = assay: Antiparkinsonian activity in Nigra-lesioned rat assessed as number of turns per 79 mins at 0.087 umol/g, ip; assay type: functional; in short: as §2
Mus musculus [11] = assay: Antiparkinsonian activity in caudectomized mouse assessed as duration of curvature at 0.003 umol/g, ip; assay type: functional; in short: as §1
Rattus norvegicus [12] = assay: Antiparkinsonian activity in Nigra-lesioned rat assessed as number of turns per 83 mins at 0.003 umol/g, ip; assay type: functional; in short: as §2
Mus musculus [13] = assay: Antiparkinsonian activity in caudectomized mouse assessed as onset of curvature at 0.003 umol/g, ip; assay type: functional; in short: as §1
Rattus norvegicus [14] = assay: Antiparkinsonian activity in Nigra-lesioned rat assessed as number of turns per 48 mins at 0.087 umol/g, ip; assay type: functional; in short: as §2
Mus musculus [15] = assay: Toxicity in caudectomized mouse assessed as mortality at 0.305 umol/g, ip; assay type: organism-based; conditions: in vivo
In short: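 Caudectomized mice, screened for postural response to la (1.0 µg/g), received hydrochloride ip in 0.9% saline. Deaths during behavioural observation were recorded; in one case eight mice were tested.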

Mus musculus [16] = assay: Antiparkinsonian activity in caudectomized mouse assessed as duration of curvature at 0.305 umol/g, ip; assay type: functional; in short: as §1
Rattus norvegicus [17] = assay: Antiparkinsonian activity in Nigra-lesioned rat assessed as number of turns per 45 mins at 0.087 umol/g, ip; assay type: functional; in short: as §2

## CC(C)CNCCc1ccc(O)c(O)c1.Cl
Mus musculus [1]
  Time: 0 min

## CCCCN(CCC)CCc1ccc2c(c1)OCO2.Cl
Rattus norvegicus [2]
  Activity: 0
Mus musculus [1]
  Time: 0 min

## CCCN(CCc1ccccc1)CCc1ccc(O)c(O)c1.Cl
Mus musculus [3]
  Time: 5 min
Mus musculus [4]
  Time: 15.4 min
Rattus norvegicus [5]
  Activity: 1065

## CCCCCN(C)CCc1ccc(O)c(O)c1.Cl
Mus musculus [1]
  Time: 20.6 min
Mus musculus [6]
  Time: 3.8 min
Mus musculus [4]
  Time: 0 min
Mus musculus [7]
  Time: 2.5 min
Mus musculus [8]
  Time: 14.6 min

## Cl.Oc1ccc(CCNCCc2ccccc2)cc1O
Mus musculus [1]
  Time: 0 min

## CN(CCc1ccccc1)CCc1ccc(O)c(O)c1.Cl
Mus musculus [1]
  Time: 21.2 min
Mus musculus [4]
  Time: 0 min
Mus musculus [8]
  Time: 6.7 min

## CCCCN(CCCC)CCc1ccc(O)c(O)c1.Cl
Mus musculus [1]
  Time: 0 min
Mus musculus [9]
  Time: 0 min

## CCCCCNCCc1ccc(O)c(O)c1.Cl
Mus musculus [1]
  Time: 0 min

## CCCCCN(CCC)CCc1ccc(O)c(O)c1.I
Mus musculus [3]
  Time: 4.2 min
Mus musculus [4]
  Time: 14 min
Rattus norvegicus [10]
  Activity: 628

## CN1CCc2cccc3c2[C@H]1Cc1ccc(O)c(O)c1-3 [APOMORPHINE]
Mus musculus [11]
  Time: 14.2 min
Rattus norvegicus [12]
  Activity: 828
Mus musculus [13]
  Time: 5 min

## CCCCN(CCC)CCc1ccc(O)c(O)c1.I
Rattus norvegicus [14]
  Activity: 457
Mus musculus [3]
  Time: 3.5 min
Mus musculus [4]
  Time: 6.7 min

## CCCCCN(CCCCC)CCc1ccc(O)c(O)c1.Cl
Mus musculus [15]
  Activity: Toxic
Mus musculus [16]
  Time: 0 min

## CCCCN(CCC)CCc1ccc(O)c(O)c1.Cl
Rattus norvegicus [17]
  Activity: 552
Mus musculus [3]
  Time: 4.6 min
Mus musculus [4]
  Time: 6.5 min

## CC(C)CN(C)CCc1ccc(O)c(O)c1.Cl
Mus musculus [1]
  Time: 31.8 min
Mus musculus [6]
  Time: 4 min
Mus musculus [4]
  Time: 0 min
Mus musculus [7]
  Time: 2.8 min
Mus musculus [8]
  Time: 3.6 min

## CCCN(CCc1ccc(O)c(O)c1)CC(C)C.Cl
Mus musculus [3]
  Time: 3.9 min
Mus musculus [4]
  Time: 10 min
